≈ marks a conversion by molar mass, not a printed value. Calls of active or inactive are those of the source. The calls are words filed in the database; no cut-off is given here.
What was measured:
NSCLC-N6 = experiment: Induction of polyploidy in human NSCLC-N6 cells assessed as 4N chromosome levels at 1 ug/ml by DNA cytogram; assay type: functional, cell-based
In short: (§1)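 NSCLC-N6 cells were grown in RPMI 1640 with 5% FCS, penicillin, streptomycin and 2 mM glutamine. 0.8 × 10^3 cells were cultured in flasks with or without compound for 48 h. Medium was removed and cells stained in situ with Vindelov solution. DNA content of 2000 nuclei was measured by flow cytometry to give DNA histograms.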

HT-29 = experiment: Cytotoxicity against human HT-29 cells after 72 hrs by MTT assay; assay type: functional, cell-based; conditions: HT-29, 72 h
In short: (§2)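 Cells were seeded in microtiter plates at 0.1 × 10^3 cells/ml. Growth was estimated at 72 h by MTT conversion to formazan. Values are means of 3 experiments.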

B16 = experiment: Cytotoxicity against mouse B16 cells after 72 hrs by MTT assay; assay type: functional, cell-based; conditions: B16, 72 h; in short: as §2
P388 [1] = experiment: Cytotoxicity against mouse P388 cells after 72 hrs by MTT assay; assay type: functional, cell-based; conditions: P388, 72 h; in short: as §2
[2] = Cell cycle arrest in human NSCLC-N6 cells assessed as reduction in accumulation at S phase by flow cytometry; assay type: functional, cell-based; in short: as §1
[3] = Cell cycle arrest in human NSCLC-N6 cells assessed as increase in accumulation at G2M phase by flow cytometry; assay type: functional, cell-based; in short: as §1
P388 [4] = experiment: Cytotoxicity against mouse doxorubicin resistant P388 cells after 72 hrs by MTT assay; assay type: functional, cell-based; conditions: P388, 72 h; in short: as §2
[5] = Cytotoxicity against human NSCLC-N6 cells after 72 hrs by MTT assay; assay type: functional, cell-based; conditions: NSCLC-N6, 72 h
In short: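 Cells originated from a nude-mouse graft and were cultured in RPMI 1640 with 5% fetal calf serum, penicillin, streptomycin and 2 mM glutamine. They were seeded in microtiter plates at 0.1 × 10^3 cells/ml. Growth was read by MTT-to-formazan conversion at 72 h. Values are means of 3 experiments.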

KB = experiment: Cytotoxicity against human KB cells after 72 hrs by MTT assay; assay type: functional, cell-based; in short: as §2
P388 [6] = experiment: Antitumor activity against mouse P388 cells xenografted mouse at 0.4 mg/kg, ip administered as 3 doses; assay type: functional; conditions: route intraperitoneal
[7] = Antitumor activity against human NSCLC-N6 cells xenografted mouse at 20 mg/kg, iv administered as 4 doses measured after 30 days; assay type: functional
In short: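 Nude mice carried sc NSCLC-N6 xenografts, serially passaged as mechanically dispersed tumour (about 1 g in 4.8 ml saline, 0.2 ml per mouse). Six mice per group were treated once tumours reached 50–200 mm3. Each received 20 mg/kg iv on days 1, 5, 9 and 11 (4 doses), in physiological saline with 2% DMSO.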

[8] = Cell cycle arrest in human NSCLC-N6 cells assessed as accumulation at G1 phase by flow cytometry; assay type: functional, cell-based; in short: as §1
[9] = Antitumor activity against human NSCLC-N6 cells xenografted mouse at 10 mg/kg/day, ip administered for 16 days measured after 30 days; assay type: functional; conditions: route intraperitoneal
In short: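 NSCLC-N6 tumour maintained by serial sc transplant in nude mice: 0.2 ml of a suspension from about 1 g of mechanically dispersed excised tumour in 4.8 ml sterile saline. Groups of six mice were treated once tumours reached 50–200 mm3. Dosing was 10 mg/kg ip daily on days 1–16, in physiological saline with 2% DMSO.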

Structure (SMILES): C/C=C/C(=O)C[C@H]1CC[C@H](C)[C@H](CC(=O)NC[C@H](O)[C@H](C)C(=O)NCCC[C@H]2O[C@@]3(CCC[C@H](CC[C@H](C)/C=C(\C)[C@H](C)O)O3)CC[C@@H]2C)O1 [BISTRAMIDE A]
- Activity (NSCLC-N6): Active
- IC50 (HT-29): 0.32 µg/mL (≈ 0.454 µM)
- IC50 (B16): 0.1 µg/mL (≈ 0.142 µM)
- IC50 (P388 [1]): 0.2 µg/mL (≈ 0.284 µM)
- Activity [2]: Active
- Activity [3]: Active
- IC50 (P388 [4]): 0.05 µg/mL (≈ 0.0709 µM)
- IC50 [5]: 0.03 µg/mL (≈ 0.0426 µM)
- IC50 (KB): 0.53 µg/mL (≈ 0.752 µM)
- T/C (P388 [6]): 118%

Structure (SMILES): CCCC(=O)CC1CCC(C)C(CC(=O)NCC(O)C(C)C(=O)NCCCC2OC3(CCCC(CCC(C)/C=C(\C)C(C)O)O3)CCC2C)O1 (stereo unspecified) [BISTRAMIDE B]
- IC50 (HT-29): 0.71 µg/mL (≈ 1 µM)
- IC50 (B16): 1.2 µg/mL (≈ 1.7 µM)
- IC50 (P388 [1]): 0.2 µg/mL (≈ 0.283 µM)
- Activity [2]: Active
- IC50 (P388 [4]): 1.16 µg/mL (≈ 1.64 µM)
- IC50 [5]: 0.32 µg/mL (≈ 0.453 µM)
- IC50 (KB): 2.1 µg/mL (≈ 2.97 µM)

Structure (SMILES): C/C=C/C(=O)C[C@H]1CC[C@H](C)[C@H](CC(=O)NC[C@H](O)[C@H](C)C(=O)NCCC[C@H]2O[C@@]3(CCC[C@@H](CC[C@H](C)/C=C(\C)C(C)=O)O3)CC[C@@H]2C)O1 [BISTRAMIDE C]
- IC50 (HT-29): 0.5 µg/mL (≈ 0.711 µM)
- IC50 (B16): 0.06 µg/mL (≈ 0.0854 µM)
- IC50 (P388 [1]): 0.02 µg/mL (≈ 0.0285 µM)
- Activity [2]: Active
- IC50 (P388 [4]): 0.05 µg/mL (≈ 0.0711 µM)
- IC50 [5]: 0.05 µg/mL (≈ 0.0711 µM)
- IC50 (KB): 0.65 µg/mL (≈ 0.925 µM)

Structure (SMILES): C/C=C/[C@H](O)CC1CCC(C)C(CC(=O)NCC(O)C(C)C(=O)NCCCC2OC3(CCCC(CCC(C)/C=C(\C)C(C)O)O3)CCC2C)O1 (stereo partly specified) [BISTRAMIDE D]
- IC50 (HT-29): 2.76 µg/mL (≈ 3.9 µM)
- IC50 (B16): 0.1 µg/mL (≈ 0.141 µM)
- IC50 (P388 [1]): 0.36 µg/mL (≈ 0.509 µM)
- T/C [7]: 53%
- Activity [2]: Active
- IC50 (P388 [4]): 5.82 µg/mL (≈ 8.23 µM)
- IC50 [5]: 3.43 µg/mL (≈ 4.85 µM)
- IC50 (KB): 10 µg/mL (≈ 14.1 µM)

Structure (SMILES): C/C=C/C(O)C/C=C/CC(C)C(O)CC(=O)NCC(O)C(C)C(=O)NCCCC1OC2(CCCC(CCC(C)/C=C(\C)C(C)O)O2)CCC1C (stereo unspecified) [BISTRAMIDE K]
- IC50 (HT-29): 5.6 µg/mL (≈ 7.92 µM)
- IC50 (B16): 1.9 µg/mL (≈ 2.69 µM)
- IC50 (P388 [1]): 0.57 µg/mL (≈ 0.806 µM)
- IC50 (P388 [4]): > 10 µg/mL
- Activity [8]: Active
- T/C [9]: 49%
- IC50 [5]: 3.23 µg/mL (≈ 4.57 µM)
- IC50 (KB): > 10 µg/mL

Structure (SMILES): Sc1ncnc2nc[nH]c12 [MERCAPTOPURINE ANHYDROUS]
- IC50 (HT-29): 0.87 µg/mL (≈ 5.72 µM)
- IC50 (B16): 0.8 µg/mL (≈ 5.26 µM)
- IC50 (P388 [1]): 0.7 µg/mL (≈ 4.6 µM)
- IC50 (P388 [4]): 0.26 µg/mL (≈ 1.71 µM)
- IC50 [5]: 0.79 µg/mL (≈ 5.19 µM)
- IC50 (KB): 0.55 µg/mL (≈ 3.61 µM)

Source: ChEMBL document CHEMBL1148068, “Bistramides A, B, C, D, and K: a new class of bioactive cyclic polyethers from Lissoclinum bistratum” (J Nat Prod, 1994)
